The values that follow come from ChEMBL document CHEMBL3414516, “Novel pyridyl substituted 4,5-dihydro-[1,2,4]triazolo[4,3-a]quinolines as potent and selective aldosterone synthase inhibitors with improved in vitro metabolic stability” (J Med Chem, 2015).

Series [1] has as its target T1, Aromatase (Homo sapiens, UniProt P11511).
T1 sequence (P11511 whole entry): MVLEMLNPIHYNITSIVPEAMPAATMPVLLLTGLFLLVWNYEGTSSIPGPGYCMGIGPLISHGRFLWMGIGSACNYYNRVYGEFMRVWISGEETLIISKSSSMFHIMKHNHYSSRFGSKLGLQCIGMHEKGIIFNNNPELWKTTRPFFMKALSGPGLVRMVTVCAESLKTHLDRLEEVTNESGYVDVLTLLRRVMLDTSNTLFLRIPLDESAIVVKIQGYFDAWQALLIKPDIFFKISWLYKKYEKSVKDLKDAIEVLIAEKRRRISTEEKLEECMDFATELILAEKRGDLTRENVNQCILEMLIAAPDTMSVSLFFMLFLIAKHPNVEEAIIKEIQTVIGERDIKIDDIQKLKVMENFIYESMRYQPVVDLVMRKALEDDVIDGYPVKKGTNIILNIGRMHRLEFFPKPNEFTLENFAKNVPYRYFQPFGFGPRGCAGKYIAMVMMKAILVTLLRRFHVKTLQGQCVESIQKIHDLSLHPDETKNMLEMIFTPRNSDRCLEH
Briefly: Inhibition of CYP19 in human placental microsomes using [1beta-3H]androstenedione substrate. More on the design: species or system Placenta.

For series [2], the species on record is Homo sapiens. Briefly: Selectivity index, ratio of IC50 for human CYP11B1 to IC50 human CYP11B2.
The target in series [3] is T2, Cytochrome P450 1A2 (Homo sapiens, UniProt P05177).
T2 sequence (P05177 whole entry): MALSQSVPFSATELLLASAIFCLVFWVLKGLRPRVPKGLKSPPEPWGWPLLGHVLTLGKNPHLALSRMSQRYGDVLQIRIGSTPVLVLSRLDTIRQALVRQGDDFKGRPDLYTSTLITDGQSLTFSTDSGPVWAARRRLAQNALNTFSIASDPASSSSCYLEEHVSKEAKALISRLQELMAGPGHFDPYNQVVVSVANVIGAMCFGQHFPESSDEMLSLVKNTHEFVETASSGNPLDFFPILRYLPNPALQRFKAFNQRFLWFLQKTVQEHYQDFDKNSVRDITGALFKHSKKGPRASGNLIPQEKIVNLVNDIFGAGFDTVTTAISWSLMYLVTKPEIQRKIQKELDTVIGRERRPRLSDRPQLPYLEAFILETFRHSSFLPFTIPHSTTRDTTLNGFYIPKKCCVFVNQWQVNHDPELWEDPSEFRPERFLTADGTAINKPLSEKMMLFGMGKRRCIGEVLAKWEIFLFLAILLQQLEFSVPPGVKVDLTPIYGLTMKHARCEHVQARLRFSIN
Briefly: Inhibition of human recombinant CYP1A2 using phenacetin substrate by LC-MS/MS method. Format: ADME. Summed up: (§1)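 Compounds tested in duplicate at six concentrations up to 50 μM. Acetonitrile quench at one time point, then LC–MS/MS of probe metabolites. Metabolites were normalized to vehicle controls and IC50 calculated.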

For series [4], the target named is Cytochrome P450 2C9 (Homo sapiens, UniProt P11712). As to the kind of experiment: Inhibition of human recombinant CYP2C9 using diclofenac substrate by LC-MS/MS method. Format: ADME. Summed up: as §1
Sequence of Cytochrome P450 2C9 (P11712 whole entry): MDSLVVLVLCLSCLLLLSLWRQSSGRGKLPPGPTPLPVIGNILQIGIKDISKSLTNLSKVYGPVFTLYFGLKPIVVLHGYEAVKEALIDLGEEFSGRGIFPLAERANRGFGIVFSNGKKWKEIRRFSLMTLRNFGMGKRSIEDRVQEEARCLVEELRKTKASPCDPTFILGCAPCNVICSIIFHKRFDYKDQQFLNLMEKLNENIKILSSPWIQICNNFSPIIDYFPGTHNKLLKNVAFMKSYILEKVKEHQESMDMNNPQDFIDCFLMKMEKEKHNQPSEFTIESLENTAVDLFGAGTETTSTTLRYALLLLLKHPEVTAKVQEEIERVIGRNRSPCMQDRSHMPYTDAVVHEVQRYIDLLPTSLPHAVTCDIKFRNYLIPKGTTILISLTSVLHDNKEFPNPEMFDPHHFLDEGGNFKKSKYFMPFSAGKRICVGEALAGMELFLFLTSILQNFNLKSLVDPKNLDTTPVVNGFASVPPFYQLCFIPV
Series [5] concerns the target T3, Cytochrome P450 11B2, mitochondrial (Homo sapiens, UniProt P19099).
T3 sequence (P19099 whole entry): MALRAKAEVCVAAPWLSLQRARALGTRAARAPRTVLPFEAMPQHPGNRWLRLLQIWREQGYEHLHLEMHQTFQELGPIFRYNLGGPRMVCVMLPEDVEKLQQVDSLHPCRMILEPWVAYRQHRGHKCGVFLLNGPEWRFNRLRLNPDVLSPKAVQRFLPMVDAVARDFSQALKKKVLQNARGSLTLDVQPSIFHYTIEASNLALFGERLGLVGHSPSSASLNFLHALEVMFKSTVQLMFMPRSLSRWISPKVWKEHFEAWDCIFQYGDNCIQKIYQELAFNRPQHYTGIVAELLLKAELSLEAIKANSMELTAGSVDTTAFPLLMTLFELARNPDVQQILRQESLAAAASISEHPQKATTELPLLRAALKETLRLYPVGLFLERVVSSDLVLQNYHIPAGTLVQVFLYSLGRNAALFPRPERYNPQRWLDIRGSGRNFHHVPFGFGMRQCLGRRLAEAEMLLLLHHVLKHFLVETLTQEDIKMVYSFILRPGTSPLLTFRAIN
Briefly: Inhibition of human CYP11B2 expressed in V79 MZh cells using [14C]-deoxycorticosterone substrate incubated for 6 hrs by HPTLC method. Format: cell-based, V79MZh. Summed up:
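V79 MZh cells expressing human CYP11B1 or CYP11B2 were incubated 6 h with [¹⁴C]-deoxycorticosterone and inhibitor at various concentrations. Steroids were extracted with ethyl acetate, separated by HPTLC and quantified by phosphoimager.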

Series [6] concerns the target Cytochrome P450 2D6 (Homo sapiens, UniProt P10635). As to the kind of experiment: Inhibition of human recombinant CYP2D6 using bufuralol substrate by LC-MS/MS method. Format: ADME. Summed up:
as §1

The target in series [7] is Cytochrome P450 3A4 (Homo sapiens, UniProt P08684). As to the kind of experiment: Inhibition of human recombinant CYP3A4 using midazolam substrate by LC-MS/MS method. Format: ADME. In short, it runs like this:
as §1

In series [8] the target is Cytochrome P450 2C19 (Homo sapiens, UniProt P33261). As to the kind of experiment: Inhibition of human recombinant CYP2C19 using smephenytoin substrate by LC-MS/MS method. Format: ADME. Summed up: as §1
Sequence of Cytochrome P450 2C19 (P33261 whole entry): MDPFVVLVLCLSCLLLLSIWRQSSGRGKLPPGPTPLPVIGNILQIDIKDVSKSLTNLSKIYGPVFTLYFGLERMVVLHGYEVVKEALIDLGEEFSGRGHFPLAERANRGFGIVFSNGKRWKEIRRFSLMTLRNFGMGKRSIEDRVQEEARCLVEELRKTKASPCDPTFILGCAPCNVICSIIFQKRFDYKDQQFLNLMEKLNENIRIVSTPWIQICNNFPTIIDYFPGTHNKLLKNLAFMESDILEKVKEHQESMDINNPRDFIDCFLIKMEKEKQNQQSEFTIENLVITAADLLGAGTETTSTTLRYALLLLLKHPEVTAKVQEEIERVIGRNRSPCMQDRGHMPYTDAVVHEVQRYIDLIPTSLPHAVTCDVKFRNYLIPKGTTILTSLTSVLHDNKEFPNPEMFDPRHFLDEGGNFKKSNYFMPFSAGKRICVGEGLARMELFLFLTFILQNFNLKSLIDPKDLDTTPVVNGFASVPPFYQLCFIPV
Series [9] can be described thus: Stability in human hepatic microsomes assessed as unchanged compound level at 1 uM after 120 mins in presence of NADPH system by LC-MS/MS method. Format: ADME, Microsome. The note with it: liver microsomes, read-out: Stability. A general note: Liver microsomes are vesicles of endoplasmic reticulum, rich in cytochrome P450 enzymes.
For series [10], the target named is T4, Steroid 17-alpha-hydroxylase/17,20 lyase (Homo sapiens, UniProt P05093).
T4 sequence (P05093 whole entry): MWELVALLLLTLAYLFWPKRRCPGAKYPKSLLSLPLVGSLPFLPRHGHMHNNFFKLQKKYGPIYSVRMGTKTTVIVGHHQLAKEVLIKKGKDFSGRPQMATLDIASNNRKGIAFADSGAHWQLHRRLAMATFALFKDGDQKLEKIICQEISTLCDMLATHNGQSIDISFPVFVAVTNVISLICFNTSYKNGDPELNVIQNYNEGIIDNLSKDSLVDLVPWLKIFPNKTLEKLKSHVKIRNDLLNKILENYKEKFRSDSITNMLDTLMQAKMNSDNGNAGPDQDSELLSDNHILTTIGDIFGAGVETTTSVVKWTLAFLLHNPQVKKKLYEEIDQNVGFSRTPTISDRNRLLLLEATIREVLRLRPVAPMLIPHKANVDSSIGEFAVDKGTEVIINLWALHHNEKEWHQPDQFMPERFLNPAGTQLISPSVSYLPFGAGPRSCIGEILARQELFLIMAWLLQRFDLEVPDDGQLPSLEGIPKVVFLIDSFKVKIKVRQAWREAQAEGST
Briefly: Inhibition of human CYP17 expressed in Escherichia coli coexpressing human CYP17 and NADPH-P450 reductase.

Series [11] is described as follows: Half life in human hepatic microsomes at 1 uM in presence of NADPH system by LC-MS/MS method. Format: ADME, Microsome. Particulars: liver microsomes. Summed up:
(§2)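 Pooled mixed-gender human liver microsomes at 0.5 mg/mL final protein in potassium phosphate–MgCl₂ buffer (100 mM, pH 7.4). Compound at 1 μM final with NADPH system, 37 °C. Samples at 2, 5, 15, 30 and 45 min, quenched with acetonitrile, vortexed, centrifuged, and supernatant analysed by LC–MS/MS.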

A short description of series [12]: Intrinsic clearance in human hepatic microsomes at 1 uM in presence of NADPH system by LC-MS/MS method. Format: ADME. The note with it: liver microsomes, read-out: CLH. Summed up:
as §2

Sequence of Cytochrome P450 2D6 (P10635 whole entry): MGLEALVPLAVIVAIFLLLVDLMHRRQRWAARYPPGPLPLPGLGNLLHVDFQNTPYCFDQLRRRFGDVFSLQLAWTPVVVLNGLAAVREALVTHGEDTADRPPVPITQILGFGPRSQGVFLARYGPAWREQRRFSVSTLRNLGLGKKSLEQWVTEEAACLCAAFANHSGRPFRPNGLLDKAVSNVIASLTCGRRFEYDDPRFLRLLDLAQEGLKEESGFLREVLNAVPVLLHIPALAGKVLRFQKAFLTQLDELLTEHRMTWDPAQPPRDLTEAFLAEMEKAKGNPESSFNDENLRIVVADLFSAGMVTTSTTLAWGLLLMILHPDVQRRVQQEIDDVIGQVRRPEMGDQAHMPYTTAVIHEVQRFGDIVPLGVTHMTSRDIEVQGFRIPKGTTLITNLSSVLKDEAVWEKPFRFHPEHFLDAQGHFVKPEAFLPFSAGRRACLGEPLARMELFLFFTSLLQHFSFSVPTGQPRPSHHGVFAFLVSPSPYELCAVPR
Sequence of Cytochrome P450 3A4 (P08684 whole entry): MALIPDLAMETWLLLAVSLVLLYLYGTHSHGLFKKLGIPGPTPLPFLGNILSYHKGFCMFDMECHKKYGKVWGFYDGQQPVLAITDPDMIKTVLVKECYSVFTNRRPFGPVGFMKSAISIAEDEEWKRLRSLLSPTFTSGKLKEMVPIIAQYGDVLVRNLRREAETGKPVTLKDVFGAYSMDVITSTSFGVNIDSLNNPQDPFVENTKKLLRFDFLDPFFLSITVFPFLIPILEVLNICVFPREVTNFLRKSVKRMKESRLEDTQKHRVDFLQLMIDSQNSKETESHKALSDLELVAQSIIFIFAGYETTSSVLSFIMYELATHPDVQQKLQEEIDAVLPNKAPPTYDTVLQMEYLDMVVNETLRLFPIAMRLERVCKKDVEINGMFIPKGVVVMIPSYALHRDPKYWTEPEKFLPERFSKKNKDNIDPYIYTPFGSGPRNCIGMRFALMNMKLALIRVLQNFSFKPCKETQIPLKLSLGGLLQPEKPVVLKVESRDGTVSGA

What is called IC50 is the midpoint of a concentration-inhibition curve. Usually half-life stands for the time in which the quantity being followed falls by half. With `Cc1ccncc1-c1cc(F)c2c(c1)CCc1nnc(C)n1-2`, the IC50 in series [1] is > 10 µM; in [3], > 50 µM; in series [4] it was > 50 µM; in series [5], 0.0042 µM; in series [6] it was > 50 µM; in series [7], > 50 µM. The IC50 is > 50 µM in series [8] and > 10 µM in series [10]. The Ratio IC50 in series [2] amounted to 422. In addition, in [9], the remaining at 2 h, 1 µM came to 80%. The half-life at 1 µM in series [11] was > 2 h. In series [12], the microsomal CLint at 1 µM came to 4 µL/min/mg.
On to `Cc1nnc2n1-c1c(F)cc(-c3cncc(F)c3)cc1CC2`, for which the IC50 in [1] is > 10 µM; in series [3], > 50 µM; in [4], > 50 µM; in [5] it was 0.0897 µM; in series [6] it was > 50 µM; in series [7] it was > 50 µM. Also, the half-inhibitory concentration (IC50) in series [8] is > 50 µM; in [10], > 10 µM. Further, in series [2], the Ratio IC50 is 329. In series [11], the half-life at 1 µM was > 2 h. For the same compound, the microsomal CLint at 1 µM in series [12] worked out at 12 µL/min/mg.
